Experimental data taken from ChEMBL document CHEMBL4385623, “Advances in the structural studies of antibiotic potentiators against Escherichia coli” (2019).
Values after ≈ are worked out from the molar mass of the structure shown. Active and inactive are the calls of the source. No cut-off for these calls is given here. Peptide text beside a SMILES is read from it. * marks the point of attachment. βNA = c1ccc2cc(N*)ccc2c1

Tests used:
Escherichia coli [1] = assay: Potentiation of clarithromycin-induced antibacterial activity against Escherichia coli ATCC 25922 assessed as fold reduction in clarithromycin MIC at 12.5 ug/ml incubated for 24 hrs by spectrophotometric based assay
Escherichia coli [2] = assay: Antibacterial activity against Escherichia coli ATCC 25922 incubated for 24 hrs by spectrophotometric based assay; assay type: functional; details: ATCC 25922, 24 h
How it was run: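 Intrinsic MIC by broth microdilution. Log-phase cells at 5 × 10^5 CFU/ml in cation-adjusted Mueller-Hinton broth with two-fold serial dilutions of test compound. Aerobic incubation 24 h at 37 °C, then OD600 read. MIC is the lowest concentration giving ≥90% growth inhibition versus drug-free controls.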

Escherichia coli [3] = assay: Disruption of membrane potential in Escherichia coli ATCC 25922 at 12.5 ug/ml incubated fro 30 mins by DiOC2 probe based flow cytometric analysis; assay type: functional, organism-based
How it was run: (§1)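 Log-phase cells grown in CAMH, diluted in PBS to 2 × 10^6 CFU/ml, and treated with compound at ¼ MIC. Controls were DMSO vehicle and 2 μg/ml CCCP, with 0.2% DMSO in all tubes, in triplicate. DiOC2 added at 30 μM; 30 min in the dark at room temperature. Flow cytometry at 488 nm excitation, 10,000 cells. Red (620/30) to green (525/20) fluorescence ratio reported.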

Escherichia coli [4] = assay: Induction of inner membrane permeabilization in Escherichia coli ATCC 25922 assessed as increase in propidium iodide uptake at 1.56 to 12.5 ug/ml by PI staining based flow cytometric analysis; assay type: functional, organism-based
How it was run: (§2)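 Flow cytometry. Log-phase cells grown in CAMH and diluted in PBS to 4 × 10^6 CFU/ml. Compound added at 1/32–¼ MIC (DMSO vehicle controls), in triplicate. Propidium iodide added at 50 μM final; 1 h in the dark at room temperature. Excitation 488 nm, emission 620/30 nm, 30,000 cells per sample. Result is percent PI-positive cells.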

Escherichia coli [5] = assay: Induction of outer membrane permeabilization in Escherichia coli ATCC 25922 assessed as increase in NPN uptake at 1.56 to 12.5 ug/ml incubated for 10 mins by fluorescence assay; assay type: functional, organism-based
How it was run: (§3)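 Log-phase cells grown in CAMH, washed, and resuspended in PBS to OD600 1.0. NPN added at 10 μM final for 10 min at room temperature. Compound (1/32–¼ MIC, DMSO vehicle) added, four replicates, then 10 min in the dark at room temperature. Fluorescence read at ex 350/em 420 nm. The 10-min average, minus vehicle wells, is the corrected value.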

Escherichia coli [6] = assay: Potency index, ratio of potentiation of clarithromycin-induced antibacterial activity of PAbetaN to potentiation of clarithromycin-induced antibacterial activity of test compound against Escherichia coli ATCC 25922 assessed as fold reduction in clarithromycin MIC at 12.5 uM incubated for 24 hrs by spectrophotometric based assay; assay type: functional
[7] = tested on: Escherichia coli ATCC 25922; assay: Inhibition of AcrAB-TolC efflux pump in Escherichia coli ATCC 25922 assessed as inhibition of Hoechst 33342 efflux at 1.56 to 12.5 ug/ml pre-incubated for 5 mins followed by glucose addition by Hoechst 33342 staining based fluorescence assay
How it was run: (§4)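 Overnight cells washed and resuspended in PBS + 1 mM MgCl2 to OD600 1.0. Energy depleted with 3.13 μM CCCP for 20 min at 37 °C. Loaded with 10 μM Hoechst 33342 for 20 min, then mixed with compound (1/32–¼ MIC, DMSO vehicle) and preincubated 5 min at 37 °C. Efflux started with 50 mM glucose. Fluorescence (ex 355/em 460 nm) read each minute for 40 min at 37 °C.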

Escherichia coli [8] = assay: Induction of outer membrane permeabilization in Escherichia coli ATCC 25922 assessed as increase in propidium iodide uptake at 1.56 to 12.5 ug/ml by propidium iodide staining based flow cytometric analysis; assay type: functional, organism-based
How it was run: as §2

Escherichia coli [9] = assay: Induction of outer membrane permeabilization in Escherichia coli ATCC 25922 assessed as increase in propidium iodide uptake at 3.13 to 25 ug/ml by PI staining based flow cytometric analysis; assay type: functional, organism-based
How it was run: as §2

[10] = tested on: Escherichia coli ATCC 25922; assay: Inhibition of AcrAB-TolC efflux pump in Escherichia coli ATCC 25922 assessed as inhibition of Hoechst 33342 efflux at 3.13 to 25 ug/ml pre-incubated for 5 mins followed by glucose addition by Hoechst 33342 staining based fluorescence assay
How it was run: as §4

Escherichia coli [11] = assay: Induction of inner membrane permeabilization in Escherichia coli ATCC 25922 assessed as increase in propidium iodide uptake at 3.13 to 25 ug/ml by PI staining based flow cytometric analysis; assay type: functional, organism-based
How it was run: as §2

Escherichia coli [12] = assay: Disruption of membrane potential in Escherichia coli ATCC 25922 at 25 ug/ml incubated fro 30 mins by DiOC2 probe based flow cytometric analysis; assay type: functional, organism-based
How it was run: as §1

Escherichia coli [13] = assay: Induction of outer membrane permeabilization in Escherichia coli ATCC 25922 assessed as increase in NPN uptake at 3.13 to 25 ug/ml incubated for 10 mins by fluorescence assay; assay type: functional, organism-based
How it was run: as §3

Escherichia coli [14] = assay: Increase in membrane potential in Escherichia coli ATCC 25922 at 25 ug/ml incubated fro 30 mins by DiOC2 probe based flow cytometric analysis; assay type: functional, organism-based
How it was run: as §1

Row | Compound | fold change (FC) (Escherichia coli [1]) | MIC (Escherichia coli [2]) | further results
1 | NCCC[C@@H](N)CNC(=O)C(CCc1ccccc1)CCc1ccccc1 | 16 | 50 µg/mL (≈ 136 µM) | 
2 | N=C(N)NCCC[C@H](NC(=O)[C@@H](N)Cc1ccccc1)C(=O)Nc1ccc2ccccc2c1 [PABETAN] (H-Phe-Arg-βNA) | 4 | > 200 µg/mL | 
3 | NCC[C@H](N)CNC(=O)C(CCc1ccccc1)CCc1ccccc1 | 2 | 100 µg/mL (≈ 283 µM) | 
4 | NNCCC[C@H](N)CNC(=O)C(CCc1ccccc1)CCc1ccccc1 | 1 | 200 µg/mL (≈ 523 µM) | 
5 | NCCC[C@H](N)CNC(=O)CCc1ccccc1 | 1 | > 200 µg/mL | 
6 | NCCC[C@H](N)C(=O)NC(CCc1ccccc1)CCc1ccccc1 | 4 | > 100 µg/mL | 
7 | NCCC[C@H](N)CNC(=O)CC(c1ccccc1)c1ccccc1 | 1 | > 200 µg/mL | 
8 | NC[C@H](N)CNC(=O)C(CCc1ccccc1)CCc1ccccc1 | 16 | 200 µg/mL (≈ 589 µM) | 
9 | NCCC[C@H](N)CNC(=O)CCCc1ccccc1 | 1 | > 200 µg/mL | 
10 | NCC[C@H](N)CCNC(=O)C(CCc1ccccc1)CCc1ccccc1 | 16 | 200 µg/mL (≈ 544 µM) | 
11 | NC[C@@H](N)CCCNCC(CCc1ccccc1)CCc1ccccc1 | 32 | 100 µg/mL (≈ 283 µM) | 
12 | CN(C)CCC[C@H](N)CNC(=O)C(CCc1ccccc1)CCc1ccccc1 | 2 | 200 µg/mL (≈ 506 µM) | 
13 | NCCC[C@H](N)CNC(=O)CC(Cc1ccccc1)Cc1ccccc1 | 16 | 200 µg/mL (≈ 566 µM) | 
14 | NCCC[C@H](N)CNC(=O)CC(CCc1ccccc1)CCc1ccccc1 | 512 | 50 µg/mL (≈ 131 µM) | Activity (Escherichia coli [3]): inactive; Activity (Escherichia coli [4]): Active; Activity (Escherichia coli [5]): Dose-dependent effect; Ratio (Escherichia coli [6]): 128; inhibition [7]: Dose-dependent effect; Activity (Escherichia coli [8]): Active
15 | NCCC[C@H](N)CNC(=O)C(Cc1ccccc1)Cc1ccccc1 | 1 | > 200 µg/mL | 
16 | NC[C@@H](N)CCCNC(=O)C(CCc1ccccc1)CCc1ccccc1 | 32 | 100 µg/mL (≈ 272 µM) | 
17 | NCCC[C@H](N)CNC(=O)C(CCc1ccccc1)CCc1ccccc1 | 16 | 50 µg/mL (≈ 136 µM) | 
18 | CN(C[C@@H](N)CCCN)C(=O)C(CCc1ccccc1)CCc1ccccc1 | 1 | > 200 µg/mL | 
19 | N=C(N)NCCC[C@H](N)CNC(=O)C(CCc1ccccc1)CCc1ccccc1 | 4 | > 200 µg/mL | 
20 | CNCCC[C@H](N)CNC(=O)C(CCc1ccccc1)CCc1ccccc1 | 2 | 50 µg/mL (≈ 131 µM) | 
21 | NCC[C@H](N)CCNCC(CCc1ccccc1)CCc1ccccc1 | 64 | 50 µg/mL (≈ 141 µM) | 
22 | CN[C@@H](CCCN)CNC(=O)C(CCc1ccccc1)CCc1ccccc1 | 1 | > 200 µg/mL | 
23 | CN(C)[C@@H](CCCN)CNC(=O)C(CCc1ccccc1)CCc1ccccc1 | 2 | 100 µg/mL (≈ 253 µM) | 
24 | NCCC[C@H](N)CNCC(CCc1ccccc1)CCc1ccccc1 | 128 | 100 µg/mL (≈ 283 µM) | Activity (Escherichia coli [9]): Active; inhibition [10]: Dose-dependent effect; Activity (Escherichia coli [11]): Active; Ratio (Escherichia coli [6]): 32; Activity (Escherichia coli [12]): inactive; Activity (Escherichia coli [13]): Dose-dependent effect; Activity (Escherichia coli [14]): Active
25 | NCCC[C@H](N)CNC(=O)C(c1ccccc1)c1ccccc1 | 2 | > 200 µg/mL | 
